From ChEMBL document CHEMBL1153170, “Novel imidazolopyrimidines as dual PI3-Kinase/mTOR inhibitors” (Bioorg Med Chem Lett, 2010)
Calls of active or inactive are those of the source. The rule behind the calls is not given here.

Key:
[1] = biological target: T1, Phosphatidylinositol 4,5-bisphosphate 3-kinase catalytic subunit alpha isoform (Homo sapiens, UniProt P42336); assay: Inhibition of PI3Kalpha
[2] = biological target: Phosphatidylinositol 4,5-bisphosphate 3-kinase catalytic subunit gamma isoform (Homo sapiens, UniProt P48736); assay: Inhibition of PI3Kgamma
Sequence of Phosphatidylinositol 4,5-bisphosphate 3-kinase catalytic subunit gamma isoform (P48736 whole entry, canonical isoform): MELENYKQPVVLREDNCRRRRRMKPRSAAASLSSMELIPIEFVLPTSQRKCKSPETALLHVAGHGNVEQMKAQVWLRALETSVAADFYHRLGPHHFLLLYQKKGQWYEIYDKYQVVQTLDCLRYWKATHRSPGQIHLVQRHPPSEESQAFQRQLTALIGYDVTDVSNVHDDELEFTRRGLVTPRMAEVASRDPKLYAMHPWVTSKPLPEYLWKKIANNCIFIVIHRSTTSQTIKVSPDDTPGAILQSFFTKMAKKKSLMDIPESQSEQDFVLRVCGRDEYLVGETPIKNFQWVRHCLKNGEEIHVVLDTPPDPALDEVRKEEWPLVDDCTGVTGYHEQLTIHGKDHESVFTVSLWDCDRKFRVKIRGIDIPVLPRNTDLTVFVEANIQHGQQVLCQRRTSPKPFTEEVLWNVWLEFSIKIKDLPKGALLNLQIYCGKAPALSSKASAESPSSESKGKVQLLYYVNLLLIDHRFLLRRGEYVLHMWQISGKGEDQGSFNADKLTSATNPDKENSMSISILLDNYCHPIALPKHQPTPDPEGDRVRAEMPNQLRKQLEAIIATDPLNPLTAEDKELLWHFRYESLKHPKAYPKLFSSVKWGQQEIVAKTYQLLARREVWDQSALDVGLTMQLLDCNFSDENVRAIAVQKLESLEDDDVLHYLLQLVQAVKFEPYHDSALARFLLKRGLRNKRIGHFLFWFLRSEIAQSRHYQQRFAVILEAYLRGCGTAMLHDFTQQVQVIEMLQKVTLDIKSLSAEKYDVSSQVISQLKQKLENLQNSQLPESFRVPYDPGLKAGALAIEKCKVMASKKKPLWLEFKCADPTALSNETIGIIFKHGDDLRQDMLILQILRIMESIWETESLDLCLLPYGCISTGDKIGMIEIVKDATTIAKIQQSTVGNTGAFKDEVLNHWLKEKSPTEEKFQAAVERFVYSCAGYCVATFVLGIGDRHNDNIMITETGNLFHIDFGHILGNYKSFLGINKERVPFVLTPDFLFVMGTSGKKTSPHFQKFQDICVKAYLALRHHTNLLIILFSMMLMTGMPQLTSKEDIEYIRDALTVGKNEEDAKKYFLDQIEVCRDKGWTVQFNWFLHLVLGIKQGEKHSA

[3] = biological target: Serine/threonine-protein kinase mTOR (Homo sapiens, UniProt P42345); assay: Inhibition of mTOR
MDA-MB-361 = assay: Growth inhibition of human MDA-MB-361 cells after 72 hrs by celltiter assay; format: functional, cell-based; settings: MDA-MB-361, 72 h
How it was run: (§1)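 Cells from ATCC, maintained at 37 °C, 5% CO2 in growth medium with 10% fetal calf serum plus penicillin/streptomycin. Seeding density set per line's growth characteristics; 96-well format. Viable cells quantified by CellTiter 96 aqueous non-radioactive colorimetric proliferation assay after 72 h compound exposure.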

[4] = Growth inhibition of human PC3MM2 cells after 72 hrs by celltiter assay; format: functional, cell-based; settings: PC3MM2, 72 h; how it was run: as §1
[5] = biological target: T1, Phosphatidylinositol 4,5-bisphosphate 3-kinase catalytic subunit alpha isoform; assay: Inhibition of PI3Kalpha in human MDA-MB-361 cells assessed as reduction of phosphorylated Akt (T308) level after 4 hrs by Western blotting; format: cell-based
How it was run: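 Cells seeded 24 h before 4 h compound exposure in complete growth medium, washed with cold PBS, lysed in Tris-HCl pH 7.5/NaCl/EDTA/EGTA/Triton buffer with phosphatase and protease inhibitors. Lysates resolved by SDS-PAGE, blotted to nitrocellulose, probed for phospho-Akt T308, total Akt, actin; HRP secondary, chemiluminescent detection.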

[6] = biological target: T1, Phosphatidylinositol 4,5-bisphosphate 3-kinase catalytic subunit alpha isoform; settings: MDA-MB-361, 10 to 30 uM

T1 sequence (P42336 whole entry, canonical isoform): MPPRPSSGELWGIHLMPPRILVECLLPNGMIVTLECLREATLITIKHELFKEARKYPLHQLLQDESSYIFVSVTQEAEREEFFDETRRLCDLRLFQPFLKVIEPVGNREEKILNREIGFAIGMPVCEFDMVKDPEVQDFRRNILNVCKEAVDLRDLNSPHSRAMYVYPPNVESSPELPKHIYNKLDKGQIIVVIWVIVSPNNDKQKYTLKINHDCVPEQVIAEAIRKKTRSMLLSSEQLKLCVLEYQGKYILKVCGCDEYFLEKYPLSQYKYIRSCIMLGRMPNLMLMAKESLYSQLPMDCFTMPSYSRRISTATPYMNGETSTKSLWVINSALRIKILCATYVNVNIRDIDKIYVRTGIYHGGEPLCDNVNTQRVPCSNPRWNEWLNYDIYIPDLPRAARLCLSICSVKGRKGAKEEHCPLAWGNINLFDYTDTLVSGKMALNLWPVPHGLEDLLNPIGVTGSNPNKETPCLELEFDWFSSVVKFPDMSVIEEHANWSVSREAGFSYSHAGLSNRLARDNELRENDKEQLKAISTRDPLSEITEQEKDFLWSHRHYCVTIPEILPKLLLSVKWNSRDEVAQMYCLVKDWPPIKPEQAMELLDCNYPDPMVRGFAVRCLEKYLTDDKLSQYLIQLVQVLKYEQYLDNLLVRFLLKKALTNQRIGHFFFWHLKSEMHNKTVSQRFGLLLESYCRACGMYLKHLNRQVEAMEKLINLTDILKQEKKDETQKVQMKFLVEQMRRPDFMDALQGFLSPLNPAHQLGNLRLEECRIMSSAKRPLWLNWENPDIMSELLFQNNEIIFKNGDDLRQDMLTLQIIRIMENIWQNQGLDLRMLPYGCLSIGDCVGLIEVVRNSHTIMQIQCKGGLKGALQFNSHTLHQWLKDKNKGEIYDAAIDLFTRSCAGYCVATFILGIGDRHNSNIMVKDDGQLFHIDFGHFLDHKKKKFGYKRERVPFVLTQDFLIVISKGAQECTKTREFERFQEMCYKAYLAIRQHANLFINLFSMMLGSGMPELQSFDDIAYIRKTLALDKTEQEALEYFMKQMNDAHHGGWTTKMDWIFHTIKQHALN

| Compound | IC50 [1] | IC50 [2] | IC50 [3] | IC50 (MDA-MB-361) | IC50 [5] | inhibition [6] | IC50 [4] |
| --- | --- | --- | --- | --- | --- | --- | --- |
| Oc1cccc(-c2nc(N3CCOCC3)c3ncn(C4CCN(Cc5cncc(Cl)c5)CC4)c3n2)c1 | 37 nM | 341 nM | 200 nM | – | – | – | – |
| Oc1cncc(-c2nc(N3CCOCC3)c3ncn(C4CCN(Cc5ccc(Cl)cc5)CC4)c3n2)c1 | 16 nM | 119 nM | – | – | – | – | – |
| Cc1ccc(CN2CCC(n3cnc4c(N5CCOCC5)nc(-c5cncc(O)c5)nc43)CC2)cc1 | 42 nM | 204 nM | – | – | – | – | – |
| Oc1cccc(-c2nc(N3CCOCC3)c3ncn(C4CCN(Cc5ccccc5)CC4)c3n2)c1 | 75 nM | 10000 nM | – | – | – | – | – |
| Oc1cncc(-c2nc(N3CCOCC3)c3ncn(C4CCNCC4)c3n2)c1 | 14 nM | 44 nM | – | – | – | – | – |
| OCc1cccc(-c2nc(N3CCOCC3)c3ncn(C4CCN(Cc5ccc(F)cc5)CC4)c3n2)c1 | 70 nM | 594 nM | – | – | – | – | – |
| OCc1cccc(-c2nc(N3CCOCC3)c3ncn(C4CCN(c5ccc(F)cc5F)CC4)c3n2)c1 | 44 nM | 640 nM | 2050 nM | – | – | – | – |
| Oc1cncc(-c2nc(N3CCOCC3)c3nc[nH]c3n2)c1 | 11 nM | 47 nM | – | – | – | – | – |
| CC(=O)N1CCC(n2cnc3c(N4CCOCC4)nc(-c4cccc(CO)c4)nc32)CC1 | 189 nM | 1380 nM | – | – | – | – | – |
| Oc1cccc(-c2nc(N3CCOCC3)c3ncn(C4CCNCC4)c3n2)c1 | 64 nM | 133 nM | 950 nM | – | – | – | – |
| OCc1cccc(-c2nc(N3CCOCC3)c3ncn(C4CCN(Cc5ccccc5F)CC4)c3n2)c1 | 42 nM | 1100 nM | – | – | – | – | – |
| COc1ccc(CN2CCC(n3cnc4c(N5CCOCC5)nc(-c5cccc(O)c5)nc43)CC2)cn1 | 55 nM | 306 nM | – | – | – | – | – |
| Oc1cccc(-c2nc(N3CCOCC3)c3nc[nH]c3n2)c1 | 150 nM | 2340 nM | 1650 nM | – | – | – | – |
| OCc1cccc(-c2nc(N3CCOCC3)c3ncn(C4CCNCC4)c3n2)c1 | 57 nM | 683 nM | – | – | – | – | – |

Continued, in another order:

| IC50 [1] | IC50 [2] | IC50 [3] | IC50 (MDA-MB-361) | IC50 [5] | inhibition [6] | Compound | IC50 [4] |
| --- | --- | --- | --- | --- | --- | --- | --- |
| 23 nM | 223 nM | – | – | – | – | OCc1cccc(-c2nc(N3CCOCC3)c3ncn(C4CCN(Cc5ccc(-c6ccncc6)cc5)CC4)c3n2)c1 | – |
| 94 nM | 61 nM | – | – | – | – | Oc1cncc(-c2nc(N3CCOCC3)c3ncn(C4CCN(Cc5ccc(F)nc5)CC4)c3n2)c1 | – |
| 66 nM | 583 nM | – | – | – | – | Oc1cccc(-c2nc(N3CCOCC3)c3ncn(C4CCN(Cc5cccnc5)CC4)c3n2)c1 | – |
| 16 nM | 265 nM | – | 685 nM | 300 nM | Active | CN(C)CCCOc1ccc(CN2CCC(n3cnc4c(N5CCOCC5)nc(-c5cccc(CO)c5)nc43)CC2)cc1 | 512 nM |
| 40 nM | 368 nM | 152 nM | – | – | – | Oc1cccc(-c2nc(N3CCOCC3)c3ncn(C4CCN(Cc5ccc(N6CCOCC6)nc5)CC4)c3n2)c1 | – |
| 65 nM | 776 nM | – | – | – | – | OCc1cccc(-c2nc(N3CCOCC3)c3ncn(C4CCN(Cc5ccccn5)CC4)c3n2)c1 | – |
